CHRM4 agonist = CHRM4 agonism in calcium assay; hit rate 0.14% among 360,000; P08173; activation, % at 3 µM; CHO-K1 hM4/Gqi5, Fluo-8 calcium fluorescence; vehicle 0%, full acetylcholine response 100%;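 active means activation above the run mean over all test wells plus 3 SD, cut at about 32% in these data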;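 further: peak over basal fluorescence ratio per well then scaled between controls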
CHRM4 PAM = CHRM4 positive allosteric modulation; AID 624126; P08173; hit rate 0.4% among 360,000; CHO-K1 hM4/Gqi5, Fluo-8 calcium fluorescence, ACh EC20; 0% = ACh EC20, 100% = maximal ACh; activation, % at 3 µM;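 active means activation above its plate's cutoff, the mean activation of sample wells plus 3 SD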
CHRM4 antagonist = CHRM4 antagonism in calcium assay. inhibition, % at 3 µM. CHO-hM4 cells, ACh EC80, Fluo-8 calcium fluorescence. AID 624125. hit rate 0.73% among 360,000;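 active means inhibition above its plate's cutoff, the mean inhibition of sample wells plus 3 SD, cut at about 27% in these data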
CHRM5 PAM = CHRM5 positive allosteric modulation | hit rate 0.3% among 360,000 | activation, % at 3 µM | P08912 | CHO-K1 hM5, Fluo-8 calcium, ACh EC20 PAM; 0% = ACh EC20, 100% = ACh EC100;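 active means activation above the run cutoff, the mean activation of all test compounds plus 3 SD, cut at about 18% in these data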
Target sequence (P08912 whole entry, looked up): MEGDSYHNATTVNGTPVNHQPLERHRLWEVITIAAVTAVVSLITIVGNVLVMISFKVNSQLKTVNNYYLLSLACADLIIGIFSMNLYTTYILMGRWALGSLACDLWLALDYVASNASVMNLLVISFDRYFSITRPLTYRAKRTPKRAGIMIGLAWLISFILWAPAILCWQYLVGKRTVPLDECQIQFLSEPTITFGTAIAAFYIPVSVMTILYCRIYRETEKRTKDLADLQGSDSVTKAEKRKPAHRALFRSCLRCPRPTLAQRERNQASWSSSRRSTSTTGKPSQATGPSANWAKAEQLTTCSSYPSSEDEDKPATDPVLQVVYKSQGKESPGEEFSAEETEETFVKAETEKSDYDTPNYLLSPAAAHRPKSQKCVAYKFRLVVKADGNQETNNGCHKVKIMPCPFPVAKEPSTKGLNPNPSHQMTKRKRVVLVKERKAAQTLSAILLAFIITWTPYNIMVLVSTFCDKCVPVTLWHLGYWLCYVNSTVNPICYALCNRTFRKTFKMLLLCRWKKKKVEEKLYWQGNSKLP
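Assay system – human M5 receptor in CHO-K1 cells · Read-out – % activation, ACh-normalized · Technique – Fluo-8 calcium fluorescence · Dosing – single-point, 3 µM nominal · Incubation – Fluo-8 loading 80 min at 37 °C plus 30 min room temperature · Repeats – singlicate, one well per test compound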
CHRM5 antagonist = CHRM5 antagonism in calcium assay; inhibition, % at 3 µM; AID 624040; CHO-hM5 cells, Fluo-8 calcium fluorescence, ACh EC80; hit rate 0.59% among 360,000; P08912;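 active means inhibition above a per-plate cutoff, the mean of that plate's test compounds plus 3 SD, cut at about 27% in these data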
CHRM5 agonist = agonists of human muscarinic M5 receptor (CHRM5). P08912. CHO-K1 hM5 cells, Fluo-8 calcium fluorescence; 0% DMSO wells, 100% maximal acetylcholine response. activation, % at 3 µM. hit rate 0.19% among 360,000. AID 624037;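 active means activation above the run's mean over test compounds plus 3 SD, cut at about 23% in these data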;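 further: signal is peak over basal fluorescence ratio across the kinetic read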
Numbers stand for hits. The list is not random: actives were taken first. Their share in the collection is about 1.8%.

Screening COc1ccc2c(c1)OC[C@H]1[C@H]2N2C(=O)c3ccccc3NC(=O)[C@@]2(C)[C@H]1c1ccccc1 returned CHRM4 agonist inactive, CHRM4 PAM inactive, CHRM4 antagonist 56, CHRM5 PAM inactive, CHRM5 antagonist inactive and CHRM5 agonist inactive.
For Cc1ccc(C(=O)Nc2cccc(C(=O)NCc3ccccc3)c2)o1 the results were CHRM4 agonist inactive, CHRM4 PAM inactive, CHRM4 antagonist 27, CHRM5 PAM inactive, CHRM5 antagonist inactive and CHRM5 agonist inactive.
Screening O=C(NCC1OCCCN1S(=O)(=O)c1ccc(F)cc1)C(=O)NC1CCCC1 (stereo unspecified) returned CHRM4 agonist inactive, CHRM4 PAM inactive, CHRM4 antagonist inactive, CHRM5 PAM inactive, CHRM5 antagonist inactive and CHRM5 agonist inactive.
Cc1cc(C)c(OCC(=O)Nc2ccccc2N2CCCCC2)c(C)c1 was read as CHRM4 agonist inactive, CHRM4 PAM inactive, CHRM4 antagonist inactive, CHRM5 PAM inactive, CHRM5 antagonist inactive and CHRM5 agonist inactive.
CC1CCc2c(nc3nc[nH]n3c2=O)C1 (stereo unspecified) was read as CHRM4 agonist inactive, CHRM4 PAM inactive, CHRM4 antagonist inactive, CHRM5 PAM inactive, CHRM5 antagonist inactive and CHRM5 agonist inactive.
`O=C(c1ccc([N+](=O)[O-])cc1)N(Cc1ccc(Cl)cc1Cl)N1C(=O)CCCC1=O` gave CHRM4 agonist inactive, CHRM4 PAM inactive, CHRM4 antagonist 66.8, CHRM5 PAM inactive, CHRM5 antagonist inactive and CHRM5 agonist inactive.
`CCN1CCc2c(sc(NC(=O)c3ccc(S(=O)(=O)N(C)CC4CCCO4)cc3)c2C(N)=O)C1` (stereo unspecified) gave CHRM4 agonist inactive, CHRM4 PAM inactive, CHRM4 antagonist inactive, CHRM5 PAM inactive, CHRM5 antagonist inactive and CHRM5 agonist inactive.
For CCOC(=O)CSc1nc(N)nc(C)c1Cl the results were CHRM4 agonist inactive, CHRM4 PAM inactive, CHRM4 antagonist inactive, CHRM5 PAM inactive, CHRM5 antagonist 27.1 and CHRM5 agonist inactive.
Screening S=c1[nH]nc(-c2ccncc2)n1/N=C/C(Cl)=C\c1ccccc1 returned CHRM4 agonist inactive, CHRM4 PAM 26, CHRM4 antagonist inactive, CHRM5 PAM inactive, CHRM5 antagonist inactive and CHRM5 agonist 38.
CN(C)C(C)(C)C#CC(O)(c1ccccc1)c1ccccc1 was read as CHRM4 agonist inactive, CHRM4 PAM inactive, CHRM4 antagonist 53, CHRM5 PAM inactive, CHRM5 antagonist 83 and CHRM5 agonist inactive.
Cc1cc(-n2cccn2)ccc1CN1CCN(CC(C)C)C(CCO)C1 (stereo unspecified) was read as CHRM4 agonist inactive, CHRM4 PAM inactive, CHRM4 antagonist 55.3, CHRM5 PAM inactive, CHRM5 antagonist inactive and CHRM5 agonist inactive.
`CN1C[C@@H]2[C@@H]3C(=O)N(C)C(=O)[C@@H]3[C@](C)(C1=O)N2C(=O)c1ccc(Cl)c(Cl)c1` gave CHRM4 agonist inactive, CHRM4 PAM inactive, CHRM4 antagonist inactive, CHRM5 PAM inactive, CHRM5 antagonist inactive and CHRM5 agonist inactive.
For N#CC1C(=O)NC(c2ccccc2)=CC1c1ccccc1 (stereo unspecified) the results were CHRM4 agonist inactive, CHRM4 PAM inactive, CHRM4 antagonist inactive, CHRM5 PAM inactive, CHRM5 antagonist inactive and CHRM5 agonist inactive.
`O=C(Nc1ccc2nc(-c3cccs3)[nH]c2c1)c1cccs1` gave CHRM4 agonist inactive, CHRM4 PAM inactive, CHRM4 antagonist inactive, CHRM5 PAM inactive, CHRM5 antagonist inactive and CHRM5 agonist inactive.
Screening CC(=O)SC1CC(=O)N(c2c(C)cccc2C)C1=O (stereo unspecified) returned CHRM4 agonist inactive, CHRM4 PAM inactive, CHRM4 antagonist inactive, CHRM5 PAM 21, CHRM5 antagonist inactive and CHRM5 agonist inactive.
For Cc1ccccc1OCCNCC(C)O (stereo unspecified) the results were CHRM4 agonist inactive, CHRM4 PAM inactive, CHRM4 antagonist inactive, CHRM5 PAM 28.2, CHRM5 antagonist inactive and CHRM5 agonist inactive.
For CC1CCCN(CCCCOc2cccc(Br)c2)C1 (stereo unspecified) the results were CHRM4 agonist inactive, CHRM4 PAM inactive, CHRM4 antagonist 35, CHRM5 PAM inactive, CHRM5 antagonist inactive and CHRM5 agonist inactive.
For COc1ccc(NC(=O)C2CCCN(S(C)(=O)=O)C2)c(OC)c1 (stereo unspecified) the results were CHRM4 agonist inactive, CHRM4 PAM inactive, CHRM4 antagonist inactive, CHRM5 PAM 18.9, CHRM5 antagonist inactive and CHRM5 agonist inactive.
O=C(c1ccccc1)N(CCCl)C(=O)N(CCCl)C(=O)c1ccccc1 was read as CHRM4 agonist inactive, CHRM4 PAM inactive, CHRM4 antagonist inactive, CHRM5 PAM inactive, CHRM5 antagonist inactive and CHRM5 agonist inactive.
`CN(C)CC(c1ccccc1)c1ccccc1` gave CHRM4 agonist inactive, CHRM4 PAM inactive, CHRM4 antagonist inactive, CHRM5 PAM inactive, CHRM5 antagonist inactive and CHRM5 agonist inactive.
Screening Cc1cc(C)n(C(=O)/C=C/c2cccs2)n1 returned CHRM4 agonist inactive, CHRM4 PAM inactive, CHRM4 antagonist inactive, CHRM5 PAM inactive, CHRM5 antagonist inactive and CHRM5 agonist inactive.
Screening CCc1ccc(NC(=O)C(C)OC(=O)/C=C/c2ccc(O)c(OC)c2)cc1 (stereo unspecified) returned CHRM4 agonist inactive, CHRM4 PAM inactive, CHRM4 antagonist inactive, CHRM5 PAM inactive, CHRM5 antagonist inactive and CHRM5 agonist 35.
`COc1cc(/C=C/C(=O)O)cc(S(=O)(=O)NCc2ccco2)c1OC` gave CHRM4 agonist inactive, CHRM4 PAM inactive, CHRM4 antagonist inactive, CHRM5 PAM inactive, CHRM5 antagonist inactive and CHRM5 agonist inactive.
For COc1ccc(CCNc2nc(-c3cccnc3)nc3ccccc23)cc1OC the results were CHRM4 agonist inactive, CHRM4 PAM inactive, CHRM4 antagonist 28.2, CHRM5 PAM inactive, CHRM5 antagonist 39.4 and CHRM5 agonist inactive.
Screening OC(c1ccccc1)(c1ccccc1)C1CCN(CCCOc2ccc3c(c2)CCCC3)CC1 returned CHRM4 agonist inactive, CHRM4 PAM inactive, CHRM4 antagonist 32, CHRM5 PAM inactive, CHRM5 antagonist inactive and CHRM5 agonist inactive.
Screening COC(=O)C1CN(C(=O)C(C)Oc2ccc(C(C)C)cc2)c2ccccc2O1 (stereo unspecified) returned CHRM4 agonist inactive, CHRM4 PAM inactive, CHRM4 antagonist inactive, CHRM5 PAM inactive, CHRM5 antagonist inactive and CHRM5 agonist inactive.
For CC(Oc1ccc(Cl)cc1)C(=O)Nc1cccc(S(=O)(=O)N2CCCC2)c1 (stereo unspecified) the results were CHRM4 agonist inactive, CHRM4 PAM inactive, CHRM4 antagonist inactive, CHRM5 PAM inactive, CHRM5 antagonist inactive and CHRM5 agonist inactive.
CCCN1C(=O)CC(Sc2ncccc2C(=O)O)C1=O (stereo unspecified) was read as CHRM4 agonist inactive, CHRM4 PAM inactive, CHRM4 antagonist inactive, CHRM5 PAM inactive, CHRM5 antagonist inactive and CHRM5 agonist inactive.
For C[C@H](CO)N1C[C@H](C)[C@@H](CN(C)Cc2cccnc2)Oc2ncc(-c3cccc(C#N)c3)cc2C1=O the results were CHRM4 agonist inactive, CHRM4 PAM inactive, CHRM4 antagonist inactive, CHRM5 PAM inactive, CHRM5 antagonist inactive and CHRM5 agonist inactive.

Assay outcomes deposited in PubChem by The Scripps Research Institute Molecular Screening Center.
